Measured values taken from ChEMBL document CHEMBL1137302 (J Med Chem, 2006).
Calls of active or inactive are those of the source. The rule behind the calls is not given here.

Tests used:
D(4) dopamine receptor [1] = target: T1, D(4) dopamine receptor (Homo sapiens, UniProt P21917); test: (§1) Agonist activity at human D4.4 receptor in HEK293 cells coexpressing G-alpha-qo5 by FLIPR; type: functional, cell-based
T1 sequence (P21917 whole entry): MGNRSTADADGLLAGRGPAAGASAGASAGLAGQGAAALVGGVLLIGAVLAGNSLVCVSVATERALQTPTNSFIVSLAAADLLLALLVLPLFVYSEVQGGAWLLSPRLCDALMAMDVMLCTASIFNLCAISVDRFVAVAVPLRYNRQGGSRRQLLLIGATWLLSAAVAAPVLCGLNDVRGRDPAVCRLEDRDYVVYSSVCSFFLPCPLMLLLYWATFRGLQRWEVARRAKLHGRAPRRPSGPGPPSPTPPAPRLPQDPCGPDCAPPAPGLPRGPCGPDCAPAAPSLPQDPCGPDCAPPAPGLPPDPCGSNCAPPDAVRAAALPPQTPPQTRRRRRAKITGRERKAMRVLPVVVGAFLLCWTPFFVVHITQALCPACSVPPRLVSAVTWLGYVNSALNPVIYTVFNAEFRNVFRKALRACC

[2] = target: T2, D(4) dopamine receptor (Homo sapiens) (UniProt P21917); test: Activity at human D4.4 receptor in HEK293 cells co-expressing Galphaqo5 by FLIPR; type: functional, cell-based
T2 sequence (whole entry): T1 sequence (P21917 whole entry)

[3] = target: T2, D(4) dopamine receptor (Homo sapiens); test: Agonist activity at human D4.4 receptor in HEK293 cells coexpressing G-alpha-qo5 by FLIPR upto 10 uM; type: functional, cell-based
Mustela putorius furo [4] = species on record: Mustela putorius furo; test: Induction of emesis in ferret; type: functional, organism-based
[5] = target: D(2) dopamine receptor (Rattus norvegicus) (UniProt P61169); test: Agonist activity at rat D2 receptor in HEK293 cells coexpressing G-alpha-qo5 by FLIPR relative to dopamine upto 10 uM; type: functional, cell-based
Chain of D(2) dopamine receptor (Rattus norvegicus) (P61169 whole entry): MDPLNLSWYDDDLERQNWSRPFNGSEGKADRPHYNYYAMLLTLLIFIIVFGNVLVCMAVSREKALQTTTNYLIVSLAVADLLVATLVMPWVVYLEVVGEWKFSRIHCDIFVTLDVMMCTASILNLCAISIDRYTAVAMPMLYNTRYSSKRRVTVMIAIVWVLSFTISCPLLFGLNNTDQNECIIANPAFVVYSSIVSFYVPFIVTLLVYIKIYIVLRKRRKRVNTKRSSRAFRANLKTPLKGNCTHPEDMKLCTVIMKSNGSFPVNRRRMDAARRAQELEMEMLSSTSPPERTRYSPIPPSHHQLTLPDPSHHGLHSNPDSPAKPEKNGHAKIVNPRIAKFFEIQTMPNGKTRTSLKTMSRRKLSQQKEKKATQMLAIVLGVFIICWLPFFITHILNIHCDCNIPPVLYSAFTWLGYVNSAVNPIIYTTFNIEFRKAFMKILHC
Method in brief: (§2)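 Ca2+ flux by FLIPR in HEK cells cotransfected with the D2 receptor (human, ferret or rat) plus chimeric G protein Gqo5.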

D(2) dopamine receptor [6] = target: T3, D(2) dopamine receptor (Homo sapiens, UniProt P14416); test: Binding affinity to human D2S receptor
T3 sequence (P14416 whole entry): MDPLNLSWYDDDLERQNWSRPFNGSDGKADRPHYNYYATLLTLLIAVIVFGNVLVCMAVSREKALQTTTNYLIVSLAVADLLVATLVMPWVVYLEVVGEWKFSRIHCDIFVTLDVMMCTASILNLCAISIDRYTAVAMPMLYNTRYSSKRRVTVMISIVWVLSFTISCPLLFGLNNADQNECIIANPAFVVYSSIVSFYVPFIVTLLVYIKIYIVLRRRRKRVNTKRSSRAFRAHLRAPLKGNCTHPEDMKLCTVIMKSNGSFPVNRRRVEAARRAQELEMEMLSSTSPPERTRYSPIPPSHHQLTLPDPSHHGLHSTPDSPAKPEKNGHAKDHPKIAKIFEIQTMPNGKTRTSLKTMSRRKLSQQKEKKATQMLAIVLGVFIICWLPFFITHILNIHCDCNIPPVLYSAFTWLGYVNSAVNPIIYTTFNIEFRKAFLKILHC

Rattus norvegicus [7] = test: Proerectile activity in rat measured as incidence of penile erection at 0.03 umol/kg, sc; type: functional
Method in brief: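 Conscious male rats dosed subcutaneously. Penile erection incidence scored over 60 min after injection; values are % ± SEM, with significance tested against control.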

[8] = test system: D(2) dopamine receptor (Mustela putorius furo); test: Agonist activity at ferret D2 receptor in HEK293 cells coexpressing Galphaqo5 by FLIPR relative to dopamine upto 10 uM
D(2) dopamine receptor [9] = target: T3, D(2) dopamine receptor; test: Displacement of [125I]7-OH-PIPAT from human D2L receptor expressed in HEK293 cell membrane; type: cell membranes
D(2) dopamine receptor [10] = target: T3, D(2) dopamine receptor; test: Agonist activity at human D2 receptor in HEK293 cells coexpressing G-alpha-qo5 by FLIPR relative to dopamine upto 10 uM; type: functional, cell-based; method in brief: as §2
D(4) dopamine receptor [11] = target: T4, D(4) dopamine receptor (Rattus norvegicus, UniProt P30729); test: Agonist activity at rat D4 receptor in HEK293 cells coexpressing G-alpha-qo5 by FLIPR; type: functional, cell-based
T4 sequence (P30729 whole entry): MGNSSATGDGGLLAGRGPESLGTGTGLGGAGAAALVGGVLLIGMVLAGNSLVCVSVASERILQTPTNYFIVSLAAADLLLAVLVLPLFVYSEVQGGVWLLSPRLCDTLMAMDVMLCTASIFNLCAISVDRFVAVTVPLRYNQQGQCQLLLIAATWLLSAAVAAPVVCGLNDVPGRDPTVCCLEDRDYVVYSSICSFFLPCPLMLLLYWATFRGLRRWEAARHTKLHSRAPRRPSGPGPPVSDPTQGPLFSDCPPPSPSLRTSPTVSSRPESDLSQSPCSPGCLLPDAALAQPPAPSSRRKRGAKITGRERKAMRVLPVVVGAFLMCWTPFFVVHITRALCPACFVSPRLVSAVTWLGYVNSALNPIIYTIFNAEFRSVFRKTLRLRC

[12] = Bioavailability in Sprague-Dawley rat at 1 mg/kg, po; type: ADME, organism-based; settings: in vivo
Method in brief: (§3)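 Single 1 mg/kg dose given iv, sc or orally to Sprague-Dawley rats, dogs and monkeys; plasma concentrations followed over time (mean ± SEM, n = 3). Cmax, AUC, half-life, clearance and bioavailability calculated from the curves.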

[13] = target: D(3) dopamine receptor (Homo sapiens) (UniProt P35462); test: Agonist activity at human D3 receptor in HEK293 cells coexpressing G-alpha-qo5 by FLIPR upto 10 uM; type: functional, cell-based
Chain of D(3) dopamine receptor (Homo sapiens) (P35462 whole entry): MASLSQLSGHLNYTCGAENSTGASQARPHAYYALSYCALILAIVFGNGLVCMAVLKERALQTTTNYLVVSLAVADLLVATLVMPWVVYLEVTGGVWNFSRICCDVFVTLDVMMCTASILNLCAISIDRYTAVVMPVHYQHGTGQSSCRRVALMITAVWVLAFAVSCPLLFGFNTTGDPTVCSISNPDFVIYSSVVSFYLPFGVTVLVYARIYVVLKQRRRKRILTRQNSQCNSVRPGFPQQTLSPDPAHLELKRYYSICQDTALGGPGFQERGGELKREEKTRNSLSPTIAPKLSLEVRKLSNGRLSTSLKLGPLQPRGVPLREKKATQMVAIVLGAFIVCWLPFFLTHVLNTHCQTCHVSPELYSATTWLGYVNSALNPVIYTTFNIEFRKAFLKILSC

D(4) dopamine receptor [14] = target: T1, D(4) dopamine receptor; test: Displacement of [3H]A369508 from human D4 receptor expressed in HEK293 cell membrane; type: cell membranes
Mustela putorius furo [15] = species on record: Mustela putorius furo; test: Induction of nausea in ferret; type: functional, organism-based
[16] = target: T5, D(4) dopamine receptor (Rattus norvegicus) (UniProt P30729); test: Agonist activity at rat D4 receptor in HEK293 cells co-expressing Galphaqo5 by FLIPR relative to dopamine; type: functional, cell-based
T5 sequence (whole entry): T4 sequence (P30729 whole entry)

[17] = target: T2, D(4) dopamine receptor (Homo sapiens); test: Agonist activity at human D4.4 receptor in HEK293 cells coexpressing G-alpha-qo5 by FLIPR with relative to dopamine upto 10 uM; type: functional, cell-based
Rattus norvegicus [18] = test: Blockade of ABT-670-induced erctogenic activity in rat at 1 umol/kg, ip; type: functional, organism-based
[19] = Agonist activity at ferret D4 receptor in HEK293 cells coexpressing G-alpha-qo5 by FLIPR; type: functional, cell-based, Mustela putorius furo; settings: Mustela putorius
Method in brief: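 HEK cells cotransfected with ferret D4 receptor and chimeric G protein Gqo5, with receptor activation read as a calcium flux signal on FLIPR. EC50 is the concentration giving half-maximal activation.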

Rattus norvegicus [20] = test: Proerectile activity in rat measured as incidence of penile erection at 0.1 umol/kg, sc; type: functional
Method in brief: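 Conscious male rats were given a single subcutaneous injection and observed for penile erections over the following 60 min. The read-out was the incidence of erections, expressed as % of animals ± SEM (n = 12–32 animals per group), with significance tested against controls. The value is the maximal incidence at the maximally effective dose.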

[21] = Agonist activity at ferret D4 receptor in HEK293 cells coexpressing G-alpha-qo5 by FLIPR relative to dopamine; type: functional, Mustela putorius furo
[22] = Half life in Sprague-Dawley rat at 1 mg/kg, sc; type: ADME, organism-based; parameters: dose 1 mg/kg, route subcutaneous; settings: in vivo; method in brief: as §3
[23] = Bioavailability in Sprague-Dawley rat at 1 mg/kg, sc; type: ADME, organism-based; settings: in vivo; method in brief: as §3
Rattus norvegicus [24] = test: Blockade of ABT-670-induced erctogenic activity in rat at 3 umol/kg, ip; type: functional, organism-based
[25] = target: T2, D(4) dopamine receptor (Homo sapiens); test: as §1; type: functional, cell-based

For O=C(NCN1CCC(c2cccc[n+]2[O-])CC1)c1ccccc1, the EC50 (D(4) dopamine receptor [1]) was 532 nM and the Activity ([2]; filed as partial agonist) was “Partial agonist”.
With Cc1cccc(NC(=O)CN2CCC(c3ccc(F)cc3)CC2)c1 the Activity [3] was “inactive”.
For O=C(CN1CCC(c2cccc[n+]2[O-])CC1)NC1CCCCC1, the EC50 (D(4) dopamine receptor [1]) was 294 nM and the Activity ([2]; filed as partial agonist) was “Partial agonist”.
For [O-][n+]1ccccc1C1CCN(Cc2nc3ccccc3[nH]2)CC1, the EC50 (D(4) dopamine receptor [1]) was 54 nM and the Activity ([2]; filed as partial agonist) was “Partial agonist”.
In the case of Cc1cc(F)ccc1NC(=O)CN1CCC(c2cccc[n+]2[O-])CC1, the Activity (Mustela putorius furo [4]) is reported as “inactive”, the Activity [5] is reported as “inactive” and the Ki (D(2) dopamine receptor [6]) is reported as over 10 µM. For the same molecule, the Activity (Rattus norvegicus [7]) was 67%, the Activity [8] was “inactive” and the Ki (D(2) dopamine receptor [9]) was over 10 µM. The Activity (D(2) dopamine receptor [10]) was “inactive”, the EC50 (D(4) dopamine receptor [11]) was 100 nM and the bioavailability [12] was 7%. For the same molecule, the Activity [13] was “inactive”, the EC50 (D(4) dopamine receptor [1]) was 60 nM and the Ki (D(4) dopamine receptor [14]) was 405 nM. For the same molecule, the Activity ([2]; filed as agonist) was “Agonist”, the Activity (Mustela putorius furo [15]) was “inactive” and the Efficacy [16] was 76%.
With Cc1cccc(NC(=O)CN2CCC(c3cccc(O)c3)CC2)c1 the EC50 (D(4) dopamine receptor [1]) was 8 nM and the Activity ([2]; filed as partial agonist) was “Partial agonist”.
In the case of O=C(CN1CCC(c2cccc[n+]2[O-])CC1)Nc1ccccn1, the Activity [17] is reported as “inactive”.
In the case of O=C(CCCN1CCC(O)(c2ccc(Cl)cc2)CC1)c1ccc(F)cc1, the Activity (Rattus norvegicus [18]) is reported as “Active”.
With Oc1ccc(N2CCN(Cc3nc4ccccc4[nH]3)CC2)nc1 the Activity (Mustela putorius furo [4]) was “inactive”, the Activity [5] was “inactive” and the Ki (D(2) dopamine receptor [6]) was over 10 µM. For the same molecule, the EC50 [19] was 5 nM, the Activity [8] was “inactive” and the Ki (D(2) dopamine receptor [9]) was over 10 µM. The Activity (D(2) dopamine receptor [10]) was “inactive”, the EC50 (D(4) dopamine receptor [11]) was 13.7 nM and the Activity [13] was “inactive”. The Activity (Rattus norvegicus [20]) was 60%, the Efficacy [21] was 48% and the EC50 (D(4) dopamine receptor [1]) was 2.4 nM. The Ki (D(4) dopamine receptor [14]) was 17 nM, the Activity ([2]; filed as partial agonist) was “Partial agonist” and the Activity (Mustela putorius furo [15]) was “inactive”. It also gave an Efficacy [16] of 66%.
Cc1cccc(NC(=O)CN2CCC(c3ccc(O)cn3)CC2)c1 showed a bioavailability [12] of 0% and an EC50 (D(4) dopamine receptor [1]) of 3.8 nM.
Work on Cc1cccc(NC(=O)CN2CCC(c3ccccn3)CC2)c1 yielded a half-life [22] of 42 min, a bioavailability [12] of 0% and a bioavailability [23] of 57%. For the same molecule, the Activity (Rattus norvegicus [20]) was 75%, the EC50 (D(4) dopamine receptor [1]) was 14 nM and the Ki (D(4) dopamine receptor [14]) was 8 nM. For the same molecule, the Activity ([2]; filed as agonist) was “Agonist”.
Molecule CN1CCc2cccc3c2[C@H]1Cc1ccc(O)c(O)c1-3 [APOMORPHINE] has an EC50 [19] of 1.5 nM, an Activity (Rattus norvegicus [20]) of 91% and an Efficacy [21] of 84%.
In the case of CN1CCN(C2=Nc3cc(Cl)ccc3Nc3ccccc32)CC1, the Activity (Rattus norvegicus [24]) is reported as “Active”.
In the case of Cc1cccc(C(=O)NCN2CCC(c3ccccc3)CC2)c1, the Activity [3] is reported as “inactive”, the Ki (D(2) dopamine receptor [9]) is reported as 0.235 µM and the Efficacy [25] is reported as 17%.
